Source: ChEMBL document CHEMBL4261490, “Exploring the links between peptoid antibacterial activity and toxicity” (Medchemcomm, 2017)
Values after ≈ are worked out from the molar mass of the structure shown. Square brackets hold non-standard residues; d marks the D form. Peptide text beside a SMILES is read from it. Gly(N-2-aminoethyl) = NCCNCC(=O)O; Nspe = C[C@H](NCC(=O)O)c1ccccc1; Nphe = O=C(O)CNCc1ccccc1; Nlys = NCCCCNCC(=O)O

What was measured:
[1] = Selectivity index, ratio of ED50 for human HepG2 cells to MIC for Staphylococcus aureus 3R7089 strain Oxford/ATCC 9144; type: toxicity; details: read-out: Selectivity Index
[2] = Hemolytic activity against human erythrocytes measured after 1 hr; type: ADME, cell-based, Erythrocyte; details: read-out: HD50
[3] = Cytotoxicity against mouse NIH/3T3 cells by MTS assay; type: cell-based, NIH3T3; details: read-out: ID50 (the source's name)
[4] = Selectivity index, ratio of ED50 for human HaCaT cells to MIC for Staphylococcus aureus 3R7089 strain Oxford/ATCC 9144; type: toxicity; details: read-out: Selectivity Index
Pseudomonas aeruginosa = experiment: Antibacterial activity against Pseudomonas aeruginosa PAO1 ATCC 15692 incubated for 16 hrs under shaking condition; type: functional; details: PAO1 ATCC 15692, 16 h
Method in brief: (§1)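 Broth microdilution (Andrews method) in Iso-sensitest broth. Overnight cultures are adjusted to A650 0.07 (0.5 McFarland) and diluted ten-fold. Compounds come from 5 mM DMSO stocks, 2-fold serially diluted, final 2–100 μM in a 1:1 inoculum:compound mix. Incubation is 37 °C for 16 h with shaking. MIC is the lowest concentration giving complete growth inhibition, read by absorbance; triplicate.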

Escherichia coli = experiment: Antibacterial activity against Escherichia coli K-12 W3110 ATCC 27325 incubated for 16 hrs under shaking condition; type: functional; details: K-12 substr. W3110 ATCC 27325, 16 h; method in brief: as §1
[5] = Selectivity index, ratio of ED50 for human HaCaT cells to MIC for Escherichia coli K-12 W3110 ATCC 27325; type: toxicity; details: read-out: Selectivity Index
[6] = Cytotoxicity against human HepG2 cells assessed as reduction in cell viability pretreated for 1 hr followed by DMEM addition measured after 24 hrs by alamar blue assay; type: cell-based; details: read-out: ED50
Method in brief: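 HepG2 cells are kept in DMEM high glucose with 10% heat-inactivated FBS and 1% P/S at 37 °C, 5% CO2, and seeded at 2x10^4 cells/well one day ahead. They are exposed to compounds (100 to 3 µM, from 5 mM DMSO stocks) in 50 µL for 1 h. Medium is then added and cells incubated 24 h. alamarBlue is read after 2 h (Ex 560/Em 600). Triplicate on ≥2 occasions; ED50 from dose-response; DMSO negative control.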

[7] = Cytotoxicity against human HaCaT cells assessed as reduction in cell viability pretreated for 1 hr followed by DMEM addition measured after 24 hrs by alamar blue assay; type: cell-based; details: read-out: ED50
Method in brief: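 HaCaT keratinocytes are grown in DMEM high glucose with 10% FBS and 1% P/S and seeded at 2x10^4 cells/well 24 h before treatment. Compound dilution series run 2–100 µM (5 mM DMSO stocks) in 50 µL for 1 h, then medium is added for 24 h at 37 °C, 5% CO2. alamarBlue is read after 1 h (Ex 540/Em 620). Triplicate, ≥2 occasions; ED50 from dose-response; amphotericin B positive control.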

[8] = Selectivity index, ratio of ED50 for human HaCaT cells to MIC for Staphylococcus epidermidis clinical isolate; type: toxicity; details: read-out: Selectivity Index
[9] = Selectivity index, ratio of ED50 for human HepG2 cells to MIC for Escherichia coli K-12 W3110 ATCC 27325; type: toxicity; details: read-out: Selectivity Index
[10] = Selectivity index, ratio of ED50 for human HepG2 cells to MIC for Staphylococcus epidermidis clinical isolate; type: toxicity; details: read-out: Selectivity Index
[11] = Selectivity index, ratio of ED50 for human HepG2 cells to MIC for Pseudomonas aeruginosa PAO1 ATCC 15692; type: toxicity; details: read-out: Selectivity Index
[12] = Selectivity index, ratio of ED50 for human HaCaT cells to MIC for Pseudomonas aeruginosa PAO1 ATCC 15692; type: toxicity; details: read-out: Selectivity Index
[13] = test system: Staphylococcus epidermidis; experiment: Antibacterial activity against Staphylococcus epidermidis clinical isolate incubated for 16 hrs under shaking condition; type: functional; method in brief: as §1
Staphylococcus aureus = experiment: Antibacterial activity against Staphylococcus aureus 3R7089 strain Oxford/ATCC 9144 incubated for 16 hrs under shaking condition; type: functional; details: 3R7089 strain Oxford/ATCC 9144, 16 h; method in brief: as §1

Compound	selectivity ratio [1]	HC50 at 1 h [2] [µM]	CC50 [3] [µM]	selectivity ratio [4]	MIC (Pseudomonas aeruginosa) [µM]	MIC (Escherichia coli) [µM]	selectivity ratio [5]	CC50 at 24 h [6] [µM]	CC50 at 24 h [7] [µM]	selectivity ratio [8]	selectivity ratio [9]	selectivity ratio [10]	selectivity ratio [11]	selectivity ratio [12]	MIC [13] [µM]	MIC (Staphylococcus aureus) [µM]
C[C@@H](c1ccccc1)N(CC(N)=O)C(=O)CN(C(=O)CN(CCCCN)C(=O)CN(C(=O)CN(C(=O)CN(CCCCN)C(=O)CN(C(=O)CN(C(=O)CN(CCCCN)C(=O)CN(C(=O)CN(C(=O)CNCCCCN)[C@@H](C)c1ccccc1)[C@@H](C)c1ccccc1)[C@@H](C)c1ccccc1)[C@@H](C)c1ccccc1)[C@@H](C)c1ccccc1)[C@@H](C)c1ccccc1)[C@@H](C)c1ccccc1 (H-[Nlys][Nspe][Nspe][Nlys][Nspe][Nspe][Nlys][Nspe][Nspe][Nlys][Nspe][Nspe]-NH2)	15	100	5.1	10												
NCCCCNCC(=O)N(CC(=O)N(CC(=O)N(CCCCN)CC(=O)N(CC(=O)N(CC(N)=O)Cc1ccccc1)Cc1ccccc1)Cc1ccccc1)Cc1ccccc1 (H-[Nlys][Nphe][Nphe][Nlys][Nphe][Nphe]-NH2)	1			1	> 100	> 100	1	> 100	> 100	1	1	1	1	1	> 100	> 100
C[C@@H](c1ccccc1)N(CC(N)=O)C(=O)CN(C(=O)CN(CCN)C(=O)CN(C(=O)CN(C(=O)CNCCN)[C@@H](C)c1ccccc1)[C@@H](C)c1ccccc1)[C@@H](C)c1ccccc1	1			1	> 100	> 100	1	> 100	> 100	1	1	1	1	1	> 100	> 100
NCCNCC(=O)N(CC(=O)N(CC(=O)N(CCN)CC(=O)N(CC(=O)N(CC(N)=O)Cc1ccccc1)Cc1ccccc1)Cc1ccccc1)Cc1ccccc1 (H-[Gly(N-2-aminoethyl)][Nphe][Nphe][Gly(N-2-aminoethyl)][Nphe][Nphe]-NH2)	1			1	> 100	> 100	1	> 100	> 100	1	1	1	1	1	> 100	> 100
N=C(N)NCCCCNCC(=O)N(CC(=O)N(CC(=O)N(CCCCNC(=N)N)CC(=O)N(CC(=O)N(CC(=O)N(CCCCNC(=N)N)CC(=O)N(CC(=O)N(CC(=O)N(CCCCNC(=N)N)CC(=O)N(CC(=O)N(CC(N)=O)Cc1cccc(F)c1)Cc1cccc(F)c1)Cc1cccc(F)c1)Cc1cccc(F)c1)Cc1cccc(F)c1)Cc1cccc(F)c1)Cc1cccc(F)c1)Cc1cccc(F)c1	11			14	13 (≈ 26.3 µg/mL)	13 (≈ 26.3 µg/mL)	2	21	28	14	2	11	2	2	2 (≈ 4.04 µg/mL)	2 (≈ 4.04 µg/mL)
